Results on ten compounds are retold here after ChEMBL document CHEMBL1165965, “Synthesis and structure-activity relationships of 1,2,3,4-tetrahydropyrido[2,3-b]pyrazines as potent and selective inhibitors of the anaplastic lymphoma kinase” (Bioorg Med Chem, 2010).

As usually defined, the inhibition is the change of the read-out against control, counted positive when it falls.

Molecules are shown by their SMILES.

Test [1] deals with T1, Serine/threonine-protein kinase 17B (Homo sapiens) (UniProt O94768).
T1 sequence (whole entry): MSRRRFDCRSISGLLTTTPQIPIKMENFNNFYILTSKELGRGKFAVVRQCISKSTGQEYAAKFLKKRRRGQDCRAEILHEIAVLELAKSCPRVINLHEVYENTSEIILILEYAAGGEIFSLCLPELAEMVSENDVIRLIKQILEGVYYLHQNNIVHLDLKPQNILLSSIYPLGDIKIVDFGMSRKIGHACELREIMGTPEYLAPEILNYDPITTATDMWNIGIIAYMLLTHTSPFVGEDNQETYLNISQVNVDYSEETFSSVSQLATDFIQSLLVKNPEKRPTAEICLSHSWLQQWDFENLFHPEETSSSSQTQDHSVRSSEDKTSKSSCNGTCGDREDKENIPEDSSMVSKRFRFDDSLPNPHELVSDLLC
In words: Inhibition of DRAK2 at 1 uM.

In test [2] the test system is Tyrosine-protein kinase ABL1 (Homo sapiens), P00519 [F317I]. In words: Inhibition of ABL1 F317I mutant at 1 uM.
Test [3] addresses T2, Serine/threonine-protein kinase STK11 (Homo sapiens) (UniProt Q15831).
T2 sequence (whole entry): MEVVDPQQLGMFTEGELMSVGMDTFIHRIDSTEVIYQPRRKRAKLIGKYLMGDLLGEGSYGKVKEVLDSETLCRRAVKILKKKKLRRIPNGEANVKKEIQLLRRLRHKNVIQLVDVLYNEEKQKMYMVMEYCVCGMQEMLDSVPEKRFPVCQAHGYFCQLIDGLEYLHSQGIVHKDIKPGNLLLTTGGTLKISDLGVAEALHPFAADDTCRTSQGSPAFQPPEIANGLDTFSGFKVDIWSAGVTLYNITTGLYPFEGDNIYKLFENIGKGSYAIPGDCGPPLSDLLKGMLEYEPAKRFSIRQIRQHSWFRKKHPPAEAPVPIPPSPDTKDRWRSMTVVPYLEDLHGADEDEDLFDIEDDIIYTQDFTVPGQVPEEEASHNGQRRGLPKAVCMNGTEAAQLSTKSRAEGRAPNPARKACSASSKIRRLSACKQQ
In words: Inhibition of LKB1 at 1 uM. The method in brief:
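Single-concentration screen on the Ambit KINOMEscan platform, run against a panel of 250–400 kinases. Per-kinase inhibition was also summarized as S(90), the fraction of kinases inhibited by more than 90%.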

Test [4] deals with Vascular endothelial growth factor receptor 2 (Homo sapiens) (UniProt P35968). Put plainly: Inhibition of VEGFR2 at 1 uM.
Vascular endothelial growth factor receptor 2 (Homo sapiens), sequence (P35968 whole entry): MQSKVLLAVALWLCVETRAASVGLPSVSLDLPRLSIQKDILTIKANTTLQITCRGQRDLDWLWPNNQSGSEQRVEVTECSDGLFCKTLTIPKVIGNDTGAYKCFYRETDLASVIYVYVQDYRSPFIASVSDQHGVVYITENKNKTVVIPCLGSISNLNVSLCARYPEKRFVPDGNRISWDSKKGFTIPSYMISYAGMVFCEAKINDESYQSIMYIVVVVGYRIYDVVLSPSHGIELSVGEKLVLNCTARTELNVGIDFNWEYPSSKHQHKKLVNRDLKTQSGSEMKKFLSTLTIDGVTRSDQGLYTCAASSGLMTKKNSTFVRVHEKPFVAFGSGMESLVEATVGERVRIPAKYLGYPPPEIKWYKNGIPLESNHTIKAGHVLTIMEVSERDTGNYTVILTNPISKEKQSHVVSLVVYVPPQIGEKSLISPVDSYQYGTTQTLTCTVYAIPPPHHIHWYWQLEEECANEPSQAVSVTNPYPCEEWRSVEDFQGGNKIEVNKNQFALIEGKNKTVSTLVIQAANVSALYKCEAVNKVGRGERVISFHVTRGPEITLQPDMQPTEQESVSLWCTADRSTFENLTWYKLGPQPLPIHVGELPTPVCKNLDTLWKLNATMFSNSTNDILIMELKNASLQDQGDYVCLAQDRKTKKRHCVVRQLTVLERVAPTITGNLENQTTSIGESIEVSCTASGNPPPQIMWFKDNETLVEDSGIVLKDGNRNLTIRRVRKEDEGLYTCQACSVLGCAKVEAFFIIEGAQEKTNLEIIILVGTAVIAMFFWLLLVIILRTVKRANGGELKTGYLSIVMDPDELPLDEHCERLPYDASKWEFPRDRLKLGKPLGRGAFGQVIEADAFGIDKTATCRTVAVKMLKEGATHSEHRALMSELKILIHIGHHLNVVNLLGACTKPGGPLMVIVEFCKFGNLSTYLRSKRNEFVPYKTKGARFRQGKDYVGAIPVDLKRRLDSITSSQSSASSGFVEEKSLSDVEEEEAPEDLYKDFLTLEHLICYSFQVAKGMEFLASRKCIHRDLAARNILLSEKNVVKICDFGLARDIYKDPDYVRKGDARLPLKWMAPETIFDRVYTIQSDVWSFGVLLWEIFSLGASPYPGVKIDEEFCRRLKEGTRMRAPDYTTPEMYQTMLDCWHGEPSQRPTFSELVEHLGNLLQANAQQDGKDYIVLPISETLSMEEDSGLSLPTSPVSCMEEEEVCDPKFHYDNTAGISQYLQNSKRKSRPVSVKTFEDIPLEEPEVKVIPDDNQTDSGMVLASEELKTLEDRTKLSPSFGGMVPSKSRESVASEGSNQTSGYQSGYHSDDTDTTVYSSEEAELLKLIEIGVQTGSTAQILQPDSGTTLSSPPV
Test [5] concerns Hepatocyte growth factor receptor (Homo sapiens), P08581 [M1250T]. In words: Inhibition of MET M1250T mutant at 1 uM.
Hepatocyte growth factor receptor (Homo sapiens), P08581 [M1250T], sequence (P08581 whole entry M1250T): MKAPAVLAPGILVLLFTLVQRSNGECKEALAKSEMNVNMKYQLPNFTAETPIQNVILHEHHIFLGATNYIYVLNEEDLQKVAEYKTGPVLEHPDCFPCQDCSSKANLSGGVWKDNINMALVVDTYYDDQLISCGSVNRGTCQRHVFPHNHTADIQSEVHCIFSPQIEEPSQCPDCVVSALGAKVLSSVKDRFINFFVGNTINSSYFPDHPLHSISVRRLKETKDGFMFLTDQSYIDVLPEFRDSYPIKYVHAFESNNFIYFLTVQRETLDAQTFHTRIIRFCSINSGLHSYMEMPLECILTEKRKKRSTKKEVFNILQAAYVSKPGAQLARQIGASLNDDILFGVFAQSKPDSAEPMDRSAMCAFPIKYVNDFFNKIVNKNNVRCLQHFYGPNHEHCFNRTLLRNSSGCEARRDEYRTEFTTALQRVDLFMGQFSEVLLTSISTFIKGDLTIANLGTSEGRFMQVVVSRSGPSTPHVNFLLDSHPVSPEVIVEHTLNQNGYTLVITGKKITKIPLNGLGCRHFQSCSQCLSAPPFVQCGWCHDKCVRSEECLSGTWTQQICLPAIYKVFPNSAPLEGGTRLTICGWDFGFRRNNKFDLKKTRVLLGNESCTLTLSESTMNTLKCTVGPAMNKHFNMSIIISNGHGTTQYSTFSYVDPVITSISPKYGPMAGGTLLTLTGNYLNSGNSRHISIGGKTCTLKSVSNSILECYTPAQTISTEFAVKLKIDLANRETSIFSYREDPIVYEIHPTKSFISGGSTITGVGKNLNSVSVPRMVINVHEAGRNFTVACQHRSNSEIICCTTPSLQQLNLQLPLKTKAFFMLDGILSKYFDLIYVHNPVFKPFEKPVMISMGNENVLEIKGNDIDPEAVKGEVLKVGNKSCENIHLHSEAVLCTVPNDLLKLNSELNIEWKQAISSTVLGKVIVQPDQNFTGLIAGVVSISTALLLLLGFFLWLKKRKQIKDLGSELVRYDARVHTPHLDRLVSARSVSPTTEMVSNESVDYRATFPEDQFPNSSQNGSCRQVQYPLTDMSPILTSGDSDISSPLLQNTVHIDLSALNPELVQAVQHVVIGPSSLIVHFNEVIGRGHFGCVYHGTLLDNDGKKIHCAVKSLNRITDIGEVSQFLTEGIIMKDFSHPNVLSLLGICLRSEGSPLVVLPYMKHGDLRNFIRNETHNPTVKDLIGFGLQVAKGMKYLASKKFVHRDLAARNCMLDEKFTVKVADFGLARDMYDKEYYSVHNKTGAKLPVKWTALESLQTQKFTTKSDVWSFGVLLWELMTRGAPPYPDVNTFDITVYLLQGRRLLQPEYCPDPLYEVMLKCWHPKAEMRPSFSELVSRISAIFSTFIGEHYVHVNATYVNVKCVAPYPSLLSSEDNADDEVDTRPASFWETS
Test [6] has as its target T3, Myosin-IIIb (Homo sapiens) (UniProt Q8WXR4).
T3 sequence (whole entry): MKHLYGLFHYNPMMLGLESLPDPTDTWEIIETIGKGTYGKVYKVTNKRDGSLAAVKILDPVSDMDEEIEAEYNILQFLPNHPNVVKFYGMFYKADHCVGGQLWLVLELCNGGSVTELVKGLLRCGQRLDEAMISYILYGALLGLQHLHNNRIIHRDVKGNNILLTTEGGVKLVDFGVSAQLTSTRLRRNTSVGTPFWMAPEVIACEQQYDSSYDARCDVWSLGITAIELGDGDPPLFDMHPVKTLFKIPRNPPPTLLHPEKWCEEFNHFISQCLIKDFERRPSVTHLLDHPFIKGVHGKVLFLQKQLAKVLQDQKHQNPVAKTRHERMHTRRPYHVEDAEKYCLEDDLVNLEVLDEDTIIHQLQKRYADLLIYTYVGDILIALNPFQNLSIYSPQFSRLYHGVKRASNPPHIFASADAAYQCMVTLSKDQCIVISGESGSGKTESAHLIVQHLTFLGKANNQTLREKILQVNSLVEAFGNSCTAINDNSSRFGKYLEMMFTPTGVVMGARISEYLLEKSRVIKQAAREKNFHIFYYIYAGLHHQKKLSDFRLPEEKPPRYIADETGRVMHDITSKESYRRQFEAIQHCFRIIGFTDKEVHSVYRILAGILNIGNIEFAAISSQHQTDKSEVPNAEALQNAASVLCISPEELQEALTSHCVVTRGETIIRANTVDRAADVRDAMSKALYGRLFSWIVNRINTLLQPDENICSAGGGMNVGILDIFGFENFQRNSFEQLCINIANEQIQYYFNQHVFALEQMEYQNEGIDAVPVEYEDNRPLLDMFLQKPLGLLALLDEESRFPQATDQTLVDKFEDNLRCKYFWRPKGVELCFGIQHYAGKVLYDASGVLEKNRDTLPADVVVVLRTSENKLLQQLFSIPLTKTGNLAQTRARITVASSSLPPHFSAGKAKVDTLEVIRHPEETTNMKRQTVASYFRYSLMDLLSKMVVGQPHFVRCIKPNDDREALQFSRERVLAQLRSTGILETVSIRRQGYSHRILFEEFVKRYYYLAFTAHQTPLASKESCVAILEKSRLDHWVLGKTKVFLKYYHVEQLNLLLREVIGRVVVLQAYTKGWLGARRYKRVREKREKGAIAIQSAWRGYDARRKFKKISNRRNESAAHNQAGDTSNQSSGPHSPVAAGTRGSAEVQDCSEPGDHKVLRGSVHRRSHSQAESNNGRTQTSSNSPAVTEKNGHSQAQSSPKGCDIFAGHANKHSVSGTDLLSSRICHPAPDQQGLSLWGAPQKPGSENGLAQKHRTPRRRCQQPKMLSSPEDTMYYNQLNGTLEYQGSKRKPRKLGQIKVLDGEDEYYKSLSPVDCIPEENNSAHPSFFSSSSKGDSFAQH
Put plainly: Inhibition of MYO3B at 1 uM.

Test [7] deals with Ephrin type-A receptor 7 (Homo sapiens) (UniProt Q15375). Put plainly: Inhibition of EPHA7 at 1 uM. The method in brief: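 Single-concentration screen using Ambit Bioscience KINOMEscan technology across a panel of 250–400 kinases. Per-kinase inhibition from this screen was summarized as S(90), the fraction of kinases inhibited by more than 90%.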
Ephrin type-A receptor 7 (Homo sapiens), sequence (Q15375 28-998 limits assumed): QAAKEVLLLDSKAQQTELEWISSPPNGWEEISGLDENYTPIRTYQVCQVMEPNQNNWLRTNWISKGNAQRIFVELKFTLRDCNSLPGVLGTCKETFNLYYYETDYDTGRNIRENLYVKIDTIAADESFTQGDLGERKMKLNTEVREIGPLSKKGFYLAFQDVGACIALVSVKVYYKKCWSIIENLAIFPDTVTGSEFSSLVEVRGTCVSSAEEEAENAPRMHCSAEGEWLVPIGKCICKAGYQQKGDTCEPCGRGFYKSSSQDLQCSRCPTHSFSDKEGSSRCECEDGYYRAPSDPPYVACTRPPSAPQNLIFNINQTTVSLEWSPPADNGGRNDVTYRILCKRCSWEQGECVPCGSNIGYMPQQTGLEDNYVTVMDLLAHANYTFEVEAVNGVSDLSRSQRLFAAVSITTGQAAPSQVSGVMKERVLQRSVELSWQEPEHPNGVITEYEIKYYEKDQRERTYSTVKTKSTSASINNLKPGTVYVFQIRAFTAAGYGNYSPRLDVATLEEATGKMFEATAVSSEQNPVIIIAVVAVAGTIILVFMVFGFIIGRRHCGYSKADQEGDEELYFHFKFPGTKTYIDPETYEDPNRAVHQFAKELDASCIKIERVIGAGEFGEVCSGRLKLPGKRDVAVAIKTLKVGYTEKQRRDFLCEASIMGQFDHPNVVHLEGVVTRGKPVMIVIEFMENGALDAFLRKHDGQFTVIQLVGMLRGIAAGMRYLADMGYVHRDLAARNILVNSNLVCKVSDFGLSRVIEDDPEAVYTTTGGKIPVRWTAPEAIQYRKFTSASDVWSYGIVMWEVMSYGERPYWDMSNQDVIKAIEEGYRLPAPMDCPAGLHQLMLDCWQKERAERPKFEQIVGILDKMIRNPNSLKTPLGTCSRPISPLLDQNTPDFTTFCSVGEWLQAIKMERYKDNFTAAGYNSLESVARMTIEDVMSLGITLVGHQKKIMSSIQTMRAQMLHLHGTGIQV
Test [8] concerns the target Serine/threonine-protein kinase pim-3 (Homo sapiens) (UniProt Q86V86). Put plainly: Inhibition of PIM3 at 1 uM.

Take `FC(F)(F)c1ccc(Cl)cc1CN1CCNc2ncc(-c3ccnc(N4CCNCC4)c3)cc21`: the inhibition in test [1] is below 50%; in test [2], below 50%; in test [3], below 50%; in test [4] it was below 50%; in test [5], 86%; in test [6] it was below 50%. Also, the inhibition in test [7] and in test [8] was below 50% in each case.
Turning to `CN1CCN(c2ccc(-c3cnc4c(c3)N(Cc3cc(F)ccc3F)CCN4)cn2)CC1`, the inhibition in test [1], in test [2], in test [3], in test [4], in test [5] and in test [6] was below 50% in each case. Moreover, the inhibition in test [7] and in test [8] was below 50% throughout.
As for `CN1CCN(c2ccc(-c3cnc4c(c3)N(Cc3cc(Cl)ccc3Cl)CCN4)cn2)CC1`, the inhibition in test [1], in test [2], in test [3], in test [4], in test [5] and in test [6] was below 50% each time. Moreover, the inhibition in test [7] and in test [8] was below 50% each time.
As to `O=C(O)c1ccc(-c2cnc3c(c2)N(Cc2cc(Cl)ccc2C(F)(F)F)CCN3)cc1`, the inhibition in test [2] was below 50%; in test [3], below 50%; in test [4] it was below 50%; in test [7] it was below 50%; in test [8] it was 79.2%.
Consider `CN1CCN(c2ccc(-c3cnc4c(c3)N(Cc3cc(Cl)ccc3C(F)(F)F)CCN4)cn2)CC1`, for which the inhibition in test [1], in test [2], in test [3], in test [4], in test [5] and in test [6] was below 50% in each case. The inhibition in test [7] and in test [8] was below 50% in each case.
As to `COC1CCN(C(=O)c2ccc(-c3cnc4c(c3)N(Cc3cc(Cl)ccc3C(F)(F)F)CCN4)cc2)CC1`, the inhibition in test [3], in test [4], in test [7] and in test [8] was below 50% in each case.
For `O=C(c1ccc(-c2cnc3c(c2)N(Cc2cc(Cl)ccc2C(F)(F)F)CCN3)cc1)N1CCC(N2CCCC2)CC1`, the inhibition in test [3], in test [4], in test [7] and in test [8] was below 50% each time.
`CN1CCN(c2ccc(-c3cnc4c(c3)N(Cc3c(F)ccc(F)c3Cl)CCN4)cn2)CC1`: the inhibition in test [1] is below 50%; in test [2], 74%; in test [3], below 50%; in test [4] it was below 50%; in test [5] it was 82%; in test [6] it was below 50%. In addition, the inhibition in test [7] and in test [8] was below 50% in each case.
Consider `O=C(c1ccc(-c2cnc3c(c2)N(Cc2cc(Cl)ccc2C(F)(F)F)CCN3)cc1)N1CCCCC1`, for which the inhibition in test [3], in test [4], in test [7] and in test [8] was below 50% throughout.
On to `CC(=O)N1CCN(c2cc(-c3cnc4c(c3)N(Cc3cc(Cl)ccc3C(F)(F)F)CCN4)ccn2)CC1`, for which the inhibition in test [1], in test [2], in test [3], in test [4], in test [5] and in test [6] was below 50% in each case. For the same compound, the inhibition in test [7] and in test [8] was below 50% throughout.
